# Measurements of several laboratories.
# Compare with care: the assays were run in different laboratories.
# Target: Interleukin-1 receptor-associated kinase 3 (IRAK3, Homo sapiens, UniProt Q9Y616)
# One construct used (Q9Y616 1-596): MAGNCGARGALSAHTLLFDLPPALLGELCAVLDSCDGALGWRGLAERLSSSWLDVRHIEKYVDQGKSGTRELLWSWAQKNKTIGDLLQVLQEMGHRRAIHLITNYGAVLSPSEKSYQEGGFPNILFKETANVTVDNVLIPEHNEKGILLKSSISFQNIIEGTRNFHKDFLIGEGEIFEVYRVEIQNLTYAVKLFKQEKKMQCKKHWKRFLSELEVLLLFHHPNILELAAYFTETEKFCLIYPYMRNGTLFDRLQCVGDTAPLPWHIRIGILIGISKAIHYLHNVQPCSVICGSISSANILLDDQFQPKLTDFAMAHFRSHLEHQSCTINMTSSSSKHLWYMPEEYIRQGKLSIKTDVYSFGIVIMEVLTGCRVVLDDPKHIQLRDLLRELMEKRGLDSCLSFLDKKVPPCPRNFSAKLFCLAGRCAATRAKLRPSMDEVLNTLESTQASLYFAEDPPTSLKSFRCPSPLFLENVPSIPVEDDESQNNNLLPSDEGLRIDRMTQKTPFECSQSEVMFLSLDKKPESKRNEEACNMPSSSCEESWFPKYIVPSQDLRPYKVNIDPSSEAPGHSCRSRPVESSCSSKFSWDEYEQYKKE
Structure (SMILES),observed,technique,concentration,remaining binding
Cc1cnc(Nc2ccc(C(=O)N3CCC(N4CCCC4)CC3)cc2)nc1-c1cc2ccccc2s1,binding,competition with immobilised ligand,1 µM,5.3%
c1cncc(-c2cccc(Nc3nccc(NC4CCCCC4)n3)c2)c1,binding,competition with immobilised ligand,10 µM,4.5%
O=C(NCC1CCOCC1)c1n[nH]cc1NC(=O)c1c(F)cccc1F,binding,competition with immobilised ligand,1 µM,92%
CNC(=O)[C@@H]1CC[C@@H](n2c(-c3ccc4cnccc4c3)nc3ccc(C(=O)NCc4cccc(C(N)=O)c4)cc32)C1,binding,competition with immobilised ligand,1 µM,97%
N[C@@H]1CCN(c2nccc(-c3cnn4ncccc34)n2)C1,binding,,1 µM,100%
CS(=O)(=O)N1CCCC(NC(=O)[C@H](CCC2CCCCC2)NC(=O)c2ccc(CNc3ncnc4c3nnn4-c3ccccc3)cc2)C1 (some centres unmarked),cell-free assay,competition with immobilised ligand,0.1 µM,100%
FC(F)(F)Oc1cccc(-c2cnc3ccc(-c4ccncc4)nn23)c1,cell-free assay,competition with immobilised ligand,5 µM,7.6%
CN(C(=O)c1ccccc1)c1cc(N(C)c2ccc3c(c2)CCc2ccc(C(=O)NCCN4CCOCC4)cc2C3=O)ccc1F,cell-free assay,competition with immobilised ligand,1 µM,91%
F[C@@H]1CCN(c2nccc(-c3cnn4ncccc34)n2)C1,binding,,1 µM,100%
CNC(=O)Nc1ccc2c(c1)CC[C@@]21OC(=O)N(CC(=O)N(Cc2ccc(F)cc2)[C@@H](C)C(F)(F)F)C1=O,cell-free assay,competition with immobilised ligand,1 µM,95%
COc1ncc2cc3ccccc3nc2c1C#N,cell-free assay,competition with immobilised ligand,5 µM,94%
O=C(c1ccc(Nc2nccc(-c3cc4ccccc4s3)n2)cc1)N1CCC(N2CCCC2)CC1,binding,competition with immobilised ligand,1 µM,14%
CN(C)c1ncc(F)c(-c2cnn3ncccc23)n1,binding,,1 µM,100%
O=C(NCc1ncc(C(F)(F)F)cc1Cl)c1ccc2c(c1)C1(CCS(=O)(=O)CC1)[C@H](C1CC1)N2S(=O)(=O)c1ccc(F)cc1,cell-free assay,competition with immobilised ligand,1 µM,99%
C[C@H]1CCN(c2nccc(-c3cnn4ncccc34)n2)C1,binding,,1 µM,52%
O=C(NCCCN1CCOCC1)c1ccc(Nc2nccc(-c3cc4ccccc4s3)n2)cc1,binding,competition with immobilised ligand,1 µM,8.4%
CC1CCCN1c1nccc(-c2cnn3ncccc23)n1 (centres unmarked),binding,,1 µM,72%
N#Cc1ccc(Nc2ccc3[nH]c(=O)[nH]c3c2)c(Cl)c1,cell-free assay,competition with immobilised ligand,1 µM,94%
CN(C)c1nccc(-c2cnn3ncccc23)n1,binding,,1 µM,100%
O=C1CCc2cc(Nc3cc(OC4CCOCC4)c([N+](=O)[O-])cc3Cl)ccc2N1,cell-free assay,competition with immobilised ligand,1 µM,98%
